The source made the active and inactive calls.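 Rule for the calls, unless noted: active = viability at or below 30% in both replicate assays; inconclusive = viability at or below 30% in just one of the two assays; inactive = the rest.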
How the values were obtained:
[1] = SK-BR-3 cell growth inhibitors, pilot screen, 24 h, human (AID 572;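 active = viability at or below 10% of carrier control in both of two separate runs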;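 note: compound exposure lasted between 18 and 24 h rather than exactly 24 h; 100% = carrier-treated control wells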); conditions: SK-BR-3 viability, CellTiter-Glo luminescence, at 10 µM, stronger effect = lower value
[2] = HUVEC growth inhibition – cell-based, human, primary screen (AID 575); conditions: HUVEC proliferation, CellTiter-Glo luminescence, 72 h; at 10 µM; stronger effect = lower value;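 note: 100% = median of untreated cell wells with 0.1% DMSO on each plate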
Procedure, shortened: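 Test system: primary human umbilical vein endothelial cells. Quantity: 1250 cells/well. Compound: single 10 µM dose, 0.1% DMSO, from 5x medium stock. Timing: 72 h treatment at 37 °C. Detection: ATP-based CellTiter-Glo luminescent read. Benchmarks: vehicle and MePR control wells. Format: 384-well plates coated with collagen.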

[3] = growth inhibitors of H69AR lung tumor, primary screen, human, duplicate replicates (AID 580;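 active = viability at or under a set limit in both replicates, limit being median viability minus 3 SD, cut at about 48% in these data, passing the limit was not always enough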;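 note: 100% = mean luminescence of untreated wells and 0% = no signal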); conditions: H69AR lung tumor cells viability, ATP luminescence, 72 h; at 10 µM; stronger effect = lower value
[4] = reversal of MRP1-mediated doxorubicin resistance, pilot screen, H69AR cells, doxorubicin co-treatment (AID 601;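 active = viability loss from added drug above about 55%, and viability with drug at most 40%, in both replicates, limit read from the data, passing the limit was not always enough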); conditions: CellTiter-Glo, 72 h, at 10 µM; for differential viability (reversal): stronger effect = higher value
[5] = 384-well plate pilot, post-Golgi transport modulator project, inhibition of yeast transport mutant growth (AID 636; in the data active = inhibition above about 31%); conditions: absorbance 615 nm, about 18 h, stronger effect = higher value
[6] = growth suppression of yeast trafficking mutant, preliminary HTS, modulators of trafficking downstream of Golgi apparatus project, 1536-format plate, OD 615 nm (AID 637; in the data active = inhibition above about 30%); conditions: yeast transport mutant growth, absorbance 615 nm, 18 h; stronger effect = higher value
[7] = H69AR cells + 2 uM doxorubicin, measured here: viability with 2 uM doxorubicin, stronger effect = lower value
[8] = H69AR cells, compound alone cytotoxicity

Row | SMILES | viability [1] | viability [2] | viability [3] | differential viability (reversal) ([4]; H69AR cells + 2 uM doxorubicin) | viability [4, 7] [%] | viability [4, 8] [%] | inhibition [5] | inhibition [6]
1 | COc1cccc(NC(=O)CC2SC(=Nc3ccccc3)NC2=O)c1 (centres undefined) | 70% (inactive) | 106% (inactive) | 92% (inactive) | -6.89% (inactive) | 98.9 | 92 | -6.35% (inactive) | -1.27% (inactive)
2 | Cc1ccc(C)c(CSc2nnc(CCN)o2)c1 | 101% (inactive) | 41.5% (inactive) | 71.2% (inactive) | -20.6% (inactive) | 91.8 | 71.2 | -7.67% (inactive) | 5.45% (inactive)
3 | CCSc1nc(N)c(C#N)c(-c2ccccc2Cl)c1C#N | 105% (inactive) | 96.1% (inactive) | 75.9% (inactive) | -3% (inactive) | 78.9 | 75.9 | 0.14% (inactive) | 0% (inactive)
4 | Cc1cnc(C(=O)Nc2ccccc2-n2cccc2)cn1 | 94% (inactive) | 105% (inactive) | 92.4% (inactive) | 3.75% (inactive) | 88.6 | 92.4 | -7.6% (inactive) | -2.73% (inactive)
5 | Nc1cccc(C(=O)O)c1 | 129% (inactive) | 98.2% (inactive) | 94.8% (inactive) | 7.12% (inactive) | 87.7 | 94.8 | 1.82% (inactive) | 0.33% (inactive)
6 | COc1ccc(-c2nnc(SC(C)C(=O)Nc3nccs3)n2-c2ccccc2)cc1OC (centres undefined) | 105% (inactive) | 83.5% (inactive) | 86.8% (inactive) | -0.545% (inactive) | 87.4 | 86.8 | -0.96% (inactive) | 3.87% (inactive)
7 | CCOc1ccccc1N1CC(O)=C(c2nc3ccccc3s2)C1=N | 97% (inactive) | 49.4% (inactive) | 14.5% (active) | -45.7% (inactive) | 60.2 | 14.5 | 1.47% (inactive) | 2.36% (inactive)
8 | COc1ccc(CC(=O)Nc2cc(Cl)ccc2O)cc1 | 110% (inactive) | 84.5% (inactive) | 81.1% (inactive) | 0.69% (inactive) | 80.4 | 81.1 | -4.53% (inactive) | -3.09% (inactive)
9 | CCCCn1c(=O)[nH]c(=O)c2c1nc(COc1ccc(C#N)cc1)n2CCC | 106% (inactive) | 83.1% (inactive) | 88% (inactive) | 11.3% (inactive) | 76.7 | 88 | -1.04% (inactive) | -2.46% (inactive)
10 | O=C(CSc1nnc(-c2ccccc2Br)o1)Nc1cccc2ccccc12 | 89% (inactive) | 101% (inactive) | 105% (inactive) | 24.2% (inactive) | 81.2 | 105 | 0.39% (inactive) | -4.43% (inactive)
11 | CCCn1c(=NC(C)=O)c(C#N)cc2c(=O)n3cccc(C)c3nc21 | 89% (inactive) | 108% (inactive) | 87.3% (inactive) | -3.01% (inactive) | 90.3 | 87.3 | 0.81% (inactive) | -3.45% (inactive)
12 | CS(=O)(=O)NCC(c1cccnc1)N1CCN(c2ccc(F)cc2)CC1 (centres undefined) | 107% (inactive) | 113% (inactive) | 92.2% (inactive) | 0.865% (inactive) | 91.3 | 92.2 | -1.89% (inactive) | -3.45% (inactive)
13 | Cc1ccc(C2C(C(=O)c3sc(C)nc3C)=C(O)C(=O)N2CCN(C)C)o1 (centres undefined) | 93% (inactive) | 114% (inactive) | 103% (inactive) | 3.58% (inactive) | 99.1 | 103 | -3.65% (inactive) | 0% (inactive)
14 | O=C(Nc1ccc(N2CCCC2)cc1)c1cccc(F)c1 | 134% (inactive) | 51.7% (inactive) | 25.8% (active) | -24.6% (inactive) | 50.3 | 25.8 | -0.78% (inactive) | -0.82% (inactive)
15 | COC(=O)c1ccccc1NC(=O)COc1ccc(S(=O)(=O)N2CCCC2)cc1C | 90% (inactive) | 87.1% (inactive) | 74.4% (inactive) | 8.04% (inactive) | 66.4 | 74.4 | -3.03% (inactive) | 3.83% (inactive)
16 | O=S(=O)(Nn1cnnc1)c1ccccc1Cl | 84% (inactive) | 109% (inactive) | 89.3% (inactive) | -3.4% (inactive) | 92.7 | 89.3 | 4% (inactive) | 7.09% (inactive)
17 | CN/C(=C/[N+](=O)[O-])NCCSCc1ccc(CN(C)C)o1 | 116% (inactive) | 87.7% (inactive) | 94.2% (inactive) | -0.85% (inactive) | 95 | 94.2 | -2.47% (inactive) | 4% (inactive)
18 | COCCSc1nnc(NC(=O)CSCc2ccccc2)s1 | 102% (inactive) | 103% (inactive) | 93.1% (inactive) | 6.87% (inactive) | 86.3 | 93.1 | -11% (inactive) | 0.97% (inactive)
